According to ChEMBL document CHEMBL1773006, “Enone- and chalcone-chloroquinoline hybrid analogues: in silico guided design, synthesis, antiplasmodial activity, in vitro metabolism, and mechanistic studies” (J Med Chem, 2011):
In brackets after ≈: the same amount, converted by molar mass.

Experiments:
[1] = Solubility of the compound in 0.01 M hydrochloric acid at pH 2; format: physicochemical
[2] = Solubility of the compound in phosphate buffer at pH 6.5; format: physicochemical
[3] = Ratio of compound IC50 to hematin IC50 for inhibition of beta-hematin formation
[4] = system: Plasmodium falciparum; experiment: Antiplasmodial activity against chloroquine-sensitive Plasmodium falciparum D10 by FACS-based assay; format: functional, organism-based
[5] = system: Plasmodium falciparum; experiment: Antiplasmodial activity against chloroquine-resistant Plasmodium falciparum W2 by FACS-based assay; format: functional, organism-based
Outline: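 W2 parasites kept in continuous culture in standard medium with 10% human serum, synchronized with 5% D-sorbitol at ring stage when needed. Parasite development read by FACS. Final DMSO at most 0.5%. IC50 in µM is the mean of two independent determinations, each run in duplicate.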

[6] = system: Plasmodium falciparum; experiment: Antiplasmodial activity against chloroquine-sensitive Plasmodium falciparum D10 infected in erythrocytes assessed as inhibition of sorbitol-induced hemolysis after 15 mins; format: functional
[7] = Inhibition of Plasmodium falciparum falcipain 2 assessed as benzyloxycarbonyl-Phe-Leu-7-amino-4-methylcoumarin substrate hydrolysis after 30 mins by spectrofluorometry analysis
[8] = Partition coefficient, log D of the compound at pH 3 by HPLC analysis; format: physicochemical; conditions: octanol/water
[9] = Partition coefficient, log D of the compound at pH 7.4 by HPLC analysis; format: physicochemical; conditions: octanol/water
[10] = system: Plasmodium falciparum; experiment: Antiplasmodial activity against chloroquine-resistant Plasmodium falciparum Dd2 by FACS-based assay; format: functional, organism-based
[11] = system: Liver; experiment: (§1) Half life in mouse liver microsomes assessed as compound degradation at 1 uM by LC-MS analysis in presence of NADPH and UDPGA; format: ADME, Microsome; conditions: microsomes, 1 µM
[12] = system: Liver microsomes; experiment: (§2) Half life in human liver microsomes assessed as compound degradation at 1 uM by LC-MS analysis in presence of NADPH and UDPGA; format: ADME, Microsome; conditions: microsomes, 1 µM
[13] = as §2; format: ADME, Microsome; conditions: liver microsomes
[14] = as §1; format: ADME, Microsome; conditions: liver microsomes
[15] = system: CHO; experiment: Cytotoxicity against CHO cells at 100 uM; format: cell-based, Cricetulus griseus; conditions: chinese hamster
[16] = phosphate buffer, read-out: solubility
[17] = 0.01 M hydrochloric acid, read-out: solubility

| SMILES | solubility ([1]; buffer) | solubility [2, 16] | Ratio IC50 [3] | IC50 [4] | IC50 [5] | inhibition (INH) [6] | IC50 [7] | logD [8] | logD [9] | IC50 [10] | t1/2 [11] | solubility ([2]; buffer) | t1/2 [12] | half-life at 1 µM [13] | half-life at 1 µM [14] | solubility [1, 17] | Activity [15] |
| --- | --- | --- | --- | --- | --- | --- | --- | --- | --- | --- | --- | --- | --- | --- | --- | --- | --- |
| COc1cc(/C=C/C(C)=O)cc(CN2CCN(c3ccnc4cc(Cl)ccc34)CC2)c1O | > 100 µg/mL | 1.6 µg/mL (≈ 3.54 µM) | 0.5 | 1 µM | 0.5 µM | 16.8% | > 50 µM | 0.9 | 3.9 | 1.7 µM | 14 min |  |  |  |  |  |  |
| COc1ccc(C(=O)/C=C/c2ccc(O)cc2)c(OC)c1 |  |  | 1.9 |  |  |  | > 50 µM |  |  |  |  |  |  |  |  |  |  |
| CC(=O)/C=C/c1ccc(O)c(CN2CCN(c3ccnc4cc(Cl)ccc34)CC2)c1 | > 100 µg/mL |  | 0.5 | 1.7 µM | 0.7 µM | 11.6% | 29.9 µM | 0.8 | 4.2 | 3.1 µM | 15 min | < 1.6 µg/mL | 7.5 min |  |  |  |  |
| COc1ccc(C(=O)/C=C/c2ccc(OCCN3CCN(c4ccnc5cc(Cl)ccc45)CC3)c(OC)c2)c(OC)c1 | > 100 µg/mL |  | 0.2 | 1.2 µM | 0.6 µM |  | 11.7 µM | 2.2 | 5.3 | 0.5 µM |  | < 1.6 µg/mL |  | 11.5 min | 9.8 min |  |  |
| COc1ccc(C(=O)/C=C/c2ccc(O)c(OC)c2)c(OC)c1 |  |  | > 5 | 5.3 µM | > 10 µM | 27.9% | > 50 µM |  |  | 7.3 µM |  |  |  |  |  |  |  |
| COc1cc(/C=C/C(C)=O)ccc1OCCNc1ccnc2cc(Cl)ccc12 |  | 6.3 µg/mL (≈ 15.9 µM) | 0.6 | 1 µM | 0.1 µM | 12.3% | > 50 µM | 1.8 | 3 | 1.5 µM | 13.4 min |  | 10.5 min |  |  | 50 µg/mL (≈ 126 µM) |  |
| CCN(CC)CCCC(C)Nc1ccnc2cc(Cl)ccc12 (stereo not given) [CHLOROQUINE] |  |  |  |  |  |  |  |  |  |  |  |  | > 250 min |  |  |  |  |
| CC(=O)/C=C/c1ccc(O)cc1 |  |  | > 5 |  |  |  | > 50 µM |  |  |  |  |  |  |  |  |  |  |
| COc1cc(/C=C/C(C)=O)ccc1O [DEHYDROZINGERONE] |  |  |  | > 20 µM | > 10 µM | 21.1% |  |  |  | > 20 µM |  |  |  |  |  |  |  |
| COc1ccc(C(=O)/C=C/c2cc(CN3CCN(c4ccnc5cc(Cl)ccc45)CC3)c(O)c(OC)c2)c(OC)c1 | > 100 µg/mL |  | 0.3 | 0.5 µM | 0.4 µM | 3.9% | 9.1 µM | 2.1 | 5 | 0.5 µM | 11.8 min | < 1.6 µg/mL | 37 min |  |  |  | Non-toxic |
| CC(C)C[C@H](NC(=O)[C@H]1O[C@@H]1C(=O)O)C(=O)NCCCCN=C(N)N [E-64] |  |  |  |  |  |  | 0.055 µM |  |  |  |  |  |  |  |  |  |  |
| COc1cc(/C=C/C(C)=O)ccc1OCCN1CCN(c2ccnc3cc(Cl)ccc23)CC1 | > 100 µg/mL | 1.6 µg/mL (≈ 3.43 µM) | 0.5 | 1.2 µM | 0.5 µM |  | > 50 µM | 1.2 | 4.2 | 1 µM |  |  |  | 9.8 min | 5.6 min |  |  |
| COc1cc(/C=C/C(C)=O)ccc1OCc1cn(-c2ccnc3cc(Cl)ccc23)nn1 |  | 3.1 µg/mL (≈ 7.13 µM) |  |  |  |  |  | 3.5 | 3.6 |  |  |  |  | 7.4 min | 6.2 min | 3.1 µg/mL (≈ 7.13 µM) |  |
| COc1ccc(C(=O)/C=C/c2ccc(OCc3cn(-c4ccnc5cc(Cl)ccc45)nn3)c(OC)c2)c(OC)c1 | < 1.6 µg/mL |  | 1.6 |  |  | 15.4% | 10.8 µM | 4.3 | 4.3 |  | 56.8 min | < 1.6 µg/mL | 51.1 min |  |  |  |  |
| COc1ccc(C(=O)/C=C/c2ccc(OCCNc3ccnc4cc(Cl)ccc34)c(OC)c2)c(OC)c1 | > 100 µg/mL | 3.1 µg/mL (≈ 5.97 µM) | 0.3 | 0.8 µM | 0.4 µM |  | 22.9 µM | 2.8 | 4.2 | 1.1 µM | 12.7 min |  | 17.5 min |  |  |  |  |
| COc1ccc(C(=O)/C=C/c2ccc(O)c(CN3CCN(c4ccnc5cc(Cl)ccc45)CC3)c2)c(OC)c1 | > 100 µg/mL |  | 0.2 | 0.6 µM | 0.3 µM |  | 10 µM | 2 | 5.3 | 0.5 µM | 45.4 min | < 1.6 µg/mL | 58.6 min |  |  |  | Non-toxic |
| OCCN1CCN(c2ccnc3cc(Cl)ccc23)CC1 |  |  | 3.9 | 5.2 µM | 1 µM |  | > 50 µM |  |  | 3.8 µM |  |  |  |  |  |  |  |
| Clc1ccc2c(N3CCNCC3)ccnc2c1 |  |  |  | 0.7 µM | 0.3 µM | 5.8% | > 50 µM |  |  | 0.9 µM |  |  |  |  |  |  |  |
| OCCNc1ccnc2cc(Cl)ccc12 |  |  | 4.9 | 2.6 µM | 0.2 µM | 0.9% | > 50 µM |  |  | 1 µM |  |  |  |  |  |  |  |
